Source: ChEMBL document CHEMBL4316593 (Eur J Med Chem, 2019)

Columns and labels:
[1] = Inhibition of RTK/PI3K/AKT/mTOR signaling in human U87 cells assessed as up regulation of ETS variant 1 gene expression at cytotoxic IC50 measured after 48 hrs relative to control; type: cell-based; details: U-87MG ATCC
Outline: (§1)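 Cells were exposed for 48hrs at 37°C in humidified 5% CO₂ to the compound at its previously determined IC₅₀, with Cisplatin at its IC₅₀ and an untreated negative control alongside. Each condition was run in triplicate. RNA was isolated from all samples by the same protocol. Genes were called differentially expressed by DESeq2 at q-value < 0.05 and fold change > 1.5.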

[2] = tested on: U-87 MG; assay: Cell cycle arrest in human U87 cells assessed as accumulation at S-phase at cytotoxic IC50 measured after 48 hrs by propidium iodide staining based fluorescence cell imaging analysis (reference value: 19.2%); type: functional, U-87MG ATCC
Outline: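 Cell cycle by PI staining. Cells seeded at 1×10^6 and grown overnight at 37°C, 5% CO₂, then exposed for 48hrs at their IC₅₀ concentration, with DMSO and cisplatin controls. Cells were trypsinized, washed in cold PBS and fixed in 70% ethanol at 4°C for 30 min. They were stained with PI in Triton X-100/RNase for 15 min at 37°C and imaged by fluorescence microscopy. Reported as mean ± S.E.M of triplicates.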

[3] = Inhibition of RTK/PI3K/AKT/mTOR signaling in human U87 cells assessed as down regulation of ZYG11B gene expression at cytotoxic IC50 measured after 48 hrs relative to control; type: cell-based; details: U-87MG ATCC; outline: as §1

**Q.** Which log2FC [1] does the source give for `CC(=O)C(=NNc1ccccc1C#N)C(C)=O` here?
**A.** 1.09

**Q.** And the Activity [2]?
**A.** 2.8%

**Q.** What about the log2FC [3] of the same molecule?
**A.** -0.823
